T cruzi repl: T. cruzi replication inhibition. T. cruzi beta-gal in NIH3T3, luminescence, 90 h. inhibition, % (no concentration beside the values). hit rate 1.4% among 300,000. AID 1885;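 active = mean inhibition across valid replicates above about 55%, limit read from the data; inconclusive = mean below that limit but half or more replicates reach it; inactive = mean below it, under half of replicates reach it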;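 note: signal also drops with host cell toxicity which is not excluded here; 0% = plate median of DMSO wells and 100% = zero luminescence signal; higher percent means less beta-gal luminescence so fewer parasites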
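System: Mouse NIH/3T3 fibroblasts infected with β-gal-expressing T. cruzi Tulahuen C4 | Quantity: NIH/3T3 cells, 5,000 per well | Reagent: 5000 reporter trypomastigotes per well | Dosing: Compound pinned at 50 nL/well, DMSO | Schedule: 3 h host attachment, then at least 90 h co-culture | Detection: GalScreen luminescence, 60 min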
CSC inhib: cancer stem cell inhibition | inhibition, % at 7.5 µM | cancer stem cell-like cells viability, luminescence | hit rate 1.1% among 300,000; in the data active = inhibition above about 75%; inconclusive = no clear call, values can overlap the other calls; tested in HMLE shEcad cells
L major viab: reduces viability of Leishmania major promastigotes; AID 1063; resazurin fluorescence viability; inhibition, % at 10 µM; hit rate 9% among 200,000; in the data active = inhibition above about 50%;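 note: promastigotes grown with compound for 44 hours at 28 °C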
Beta apoptosis: beta cell apoptosis inhibition; INS-1E cytokine-induced death, ATP luminescence, 48 h; percent of positive-control rescue, neutral wells zero; protection from apoptosis, % (no concentration beside the values); hit rate 0.8% among 300,000;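 active = Every replicate reaches about 75%, or at least half do and their mean reaches it too, limit read from the data; inconclusive = At least half of replicates reach the limit but their mean does not; inactive = Under half of replicates reach the limit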;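 note: 0% = cytokine-treated negative control wells and 100% = positive control rescue; higher means more ATP so stronger rescue from cytokine killing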
SKKanGAS inh: inhibitors of SKKanGAS S. pyogenes growth in kanamycin (SK-promoter or general growth effect); BacTiter-Glo, 6 h; inhibition, % at 7.5 µM; hit rate 1.3% among 300,000; AID 1662;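 active = mean replicate score, as percent of positive control median, at least 50; inconclusive = mean below 50 but one replicate at or above 50; inactive = mean and every replicate below 50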;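 note: strain carries kanamycin resistance gene driven by streptokinase promoter and grows in 40 µg/ml kanamycin; loss of luminescence reflects streptokinase promoter inhibition or plain growth inhibition; 0% = median of DMSO wells and 100% = positive control at its reference dose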
Mdm2 MdmX PPI: human Mdm2/MdmX binding inhibition | O15151+Q00987 | SaOS-2 split-luciferase Mdm2/MdmX complementation, luminescence | inhibition, % at 8 µM | hit rate 3% among 330,000;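 active = inhibition of at least 50% at 8 µM in the primary screen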
Target sequence (O15151 whole entry, looked up): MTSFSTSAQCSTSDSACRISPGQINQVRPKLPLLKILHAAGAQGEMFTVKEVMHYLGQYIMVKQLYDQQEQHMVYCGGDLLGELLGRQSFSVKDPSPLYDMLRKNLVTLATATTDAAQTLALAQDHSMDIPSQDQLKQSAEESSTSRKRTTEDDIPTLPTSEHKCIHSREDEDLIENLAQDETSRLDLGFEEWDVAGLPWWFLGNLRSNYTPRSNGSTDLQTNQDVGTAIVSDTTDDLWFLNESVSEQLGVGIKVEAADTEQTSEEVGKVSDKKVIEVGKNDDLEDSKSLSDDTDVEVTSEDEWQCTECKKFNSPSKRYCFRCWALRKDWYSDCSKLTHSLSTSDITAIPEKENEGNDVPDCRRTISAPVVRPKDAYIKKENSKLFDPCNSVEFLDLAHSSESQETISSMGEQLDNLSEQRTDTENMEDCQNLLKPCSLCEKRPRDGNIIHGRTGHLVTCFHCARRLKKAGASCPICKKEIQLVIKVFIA
Target sequence (Q00987 whole entry, looked up): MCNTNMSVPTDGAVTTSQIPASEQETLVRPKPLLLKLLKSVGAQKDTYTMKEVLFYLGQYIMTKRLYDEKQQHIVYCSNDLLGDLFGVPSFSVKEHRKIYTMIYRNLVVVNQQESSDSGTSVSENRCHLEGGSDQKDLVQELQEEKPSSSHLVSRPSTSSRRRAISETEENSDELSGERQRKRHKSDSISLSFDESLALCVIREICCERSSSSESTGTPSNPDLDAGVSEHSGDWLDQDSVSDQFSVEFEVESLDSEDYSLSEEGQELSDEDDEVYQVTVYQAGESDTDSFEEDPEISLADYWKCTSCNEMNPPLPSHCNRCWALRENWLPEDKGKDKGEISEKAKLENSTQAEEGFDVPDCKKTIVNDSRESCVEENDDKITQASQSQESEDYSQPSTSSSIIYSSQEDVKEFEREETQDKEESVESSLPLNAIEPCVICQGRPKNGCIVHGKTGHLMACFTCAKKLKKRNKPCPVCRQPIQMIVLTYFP
The depositor's hits bear a star; u = inconclusive; x = not tested or not shown. An excerpt weighted towards active compounds, which were near 9.4% of everything screened.

SMILES | T cruzi repl | CSC inhib | L major viab | Beta apoptosis | SKKanGAS inh | Mdm2 MdmX PPI
CN(C)CCNC(=O)c1ccc(CS(=O)(=O)c2c(Cl)cccc2Cl)o1 | 1.8 | x | 7.2 | -4.4 | -2.4 | 4.6
O=C(O)CCCCCCCCc1cn(Cc2ccc(C(=O)c3ccccc3)cc2)nn1 | 55.6* | 60.9 | x | 19.6 | 17.6 | 40.7
Cn1c(CN2CCN(S(C)(=O)=O)CC2)nc2cc([N+](=O)[O-])ccc21 | 5.7 | -6.1 | x | -3.2 | 3.9 | 6.6
COc1ccc(C(C(=O)NC2CCCCC2)N(Cc2ccco2)C(=O)c2ccccn2)c(OC)c1 (stereo unspecified) | 0.4 | -6.8 | x | -7.5 | 0.7 | 8.8
Cc1cc(C)c(O)c(-c2cc(C(=O)NCc3ccccc3)[nH]n2)c1 | 23.9 | -20.4 | 52.0* | 3.3 | 7.3 | 15.3
O=C(Nc1nc(-c2ccc3c(c2)OCCO3)cs1)c1ccc(S(=O)(=O)N2CCCCC2)cc1 | 48.2 | 4.9 | 85.5* | 17.1 | 12.4 | 12.9
OCCC1CN(Cc2cccc(F)c2F)CCN1CCc1ccccc1 (stereo unspecified) | 14.8 | -1.0 | x | 0.1 | -1.5 | 11.8
CCCNC(=O)C(Cc1ccc(C(F)(F)F)cc1)NC(=O)c1ccc(C#N)cc1 (stereo unspecified) | x | -12.8 | x | -6.9 | x | 14.0
Cc1nnc(SCC(=O)Nc2sc3c(c2C(=O)c2ccccc2)CCCC3)s1 | 6.9 | -14.8 | 89.0* | 2.5 | -0.8 | 26.0
CCCCNC(=O)c1cc2c(=O)n3cccc(C)c3nc2n(CCN2CCOCC2)c1=N | 6.7 | -0.1 | 12.2 | 10.8 | -0.6 | 10.1
CSc1cccc(CN2CCN(Cc3ccccc3)C(CCO)C2)c1 (stereo unspecified) | 37.5 | 6.7 | 83.8* | -6.4 | 3.7 | 12.3
Cn1cnc([N+](=O)[O-])c1Sc1nc2ccccc2[nH]1 | 40.2 | -12.4 | x | -11.5 | -4.1 | 8.8
CCC(C)N1CNc2c(c(=O)[nH]c(=S)n2-c2cccc(C)c2)C1 (stereo unspecified) | x | -3.0 | -2.7 | 4.8 | x | -12.4
Cc1ccnc(NS(=O)(=O)c2ccc(NC(=O)CSc3nc(-c4ccccc4)cc(=O)[nH]3)cc2)n1 | 1.0 | 4.8 | 93.7* | 1.6 | 0.1 | 27.0
CC(C)Oc1ccc(Cc2cnc(N)nc2N)cc1 | 23.1 | -1.2 | 58.0* | x | 20.5 | -14.5
COc1ccc(CCN(C)C2CCCN(S(=O)(=O)c3ccccc3F)C2)cc1OC (stereo unspecified) | 21.2 | 2.7 | x | -4.3 | 0.1 | 6.4
N=c1c2c(-c3ccccc3)c(-c3ccccc3)oc2ncn1CCCN1CCOCC1 | 15.2 | 6.9 | 86.8* | x | 4.2 | 36.0
Cc1ccc(S(=O)(=O)CCc2nnc(NC(=O)c3cnccn3)s2)cc1 | -7.1 | 11.2 | -2.2 | -1.3 | -1.8 | 0.6
CC(C)c1ccccc1NC(=O)COC(=O)c1cc(=O)[nH]c(=O)[nH]1 | -13.4 | -9.0 | -7.3 | 0.9 | -9.2 | -1.5
CCOC(=O)c1c(NC(=O)CSc2nnc(-c3c[nH]c4ccccc34)n2CC)sc2c1CCCC2 | 27.7 | x | 55.2* | 12.5 | 30.0 | 27.1
CCN(CC)CCN(C(=O)c1ccc(S(=O)(=O)N(C)C2CCCCC2)cc1)c1nc2ccc(OC)cc2s1 | 64.6* | 3.9 | x | -1.3 | 33.1 | 13.3
Cc1c(NS(=O)(=O)c2ccc(N(C)C3CCCCC3)c([N+](=O)[O-])c2)c(=O)n(-c2ccccc2)n1C | 7.7 | 17.9 | 50.5* | 0.9 | 3.9 | -7.9
COc1cc2nc(SCc3ccc(F)cc3)n(Cc3cccs3)c(=N)c2cc1OC | 36.1 | 0.0 | 11.3 | 18.3 | 13.6 | 41.9
COc1ccc(OC)c(NC(=O)CCCN2C(=S)NC(C)(C)CC2C)c1 (stereo unspecified) | -1.0 | -6.2 | 69.9* | -4.6 | 19.1 | 0.1
CCCCCNC(=O)C1CC=CCC1C(=O)O (stereo unspecified) | -2.0 | -7.5 | -10.2 | -6.1 | -0.5 | -19.5
SMILES | T cruzi repl | CSC inhib | L major viab | Beta apoptosis | SKKanGAS inh | Mdm2 MdmX PPI
CCc1nc(SCC(=O)N2CC(=O)Nc3ccccc32)c2c(C)c(C)sc2n1 | 14.6 | 3.8 | 4.6 | 19.8 | 11.2 | 38.5
CCCCCCCCCC(=O)NNC(=O)c1c(O)c2ccccc2n(CCC)c1=O | -7.7 | -8.3 | 5.0 | 6.4 | 100.6* | 17.3
CCn1c(SCC(=O)Nc2ccc3c(c2)OCCO3)nnc1-c1c[nH]c2ccccc12 | -4.6 | -4.1 | 60.2* | -3.1 | -4.7 | 4.0
Cc1ccccc1NS(=O)(=O)c1cc(C(=O)N2CCc3ccccc3C2)ccc1C | 38.0 | 10.5 | 87.8* | 2.5 | 20.1 | 37.2
CCn1c(/C=C/c2cc(Br)ccc2O)nc2ccccc2c1=O | -0.3 | -7.3 | x | -3.3 | -2.2 | 45.9
CC(=O)c1c(C)[nH]c(C(=O)OCC(=O)N2c3ccccc3NC(=O)C2(C)C)c1C | 0.4 | 2.4 | 55.6* | -12.2 | -0.8 | -7.8
CCCC(=O)NC(=S)Nc1cc(-c2nc3ncccc3o2)ccc1C | 1.5 | 1.8 | x | -5.7 | 21.2 | 25.4
CC(=O)NCCC(=O)N(Cc1ccccc1)c1nc2c(C)cccc2s1 | -30.5 | 2.2 | x | 5.3 | -13.7 | 23.2
O=C(CCC(=O)Nc1cccc(Cl)c1)N/N=C/c1cc([N+](=O)[O-])ccc1O | -5.2 | 13.6 | 31.8 | 28.9 | 99.7* | 41.6
C=CCc1ccc(OCCCCN2CC(C)CC(C)C2)c(OC)c1 (stereo unspecified) | 11.3 | 55.0 | 96.1* | 6.7 | 2.8 | 15.8
CCN(Cc1nc(-c2cccc(C)c2)no1)C(=O)c1ccc2c(c1)OCO2 | 2.7 | x | x | -3.3 | -2.7 | -1.5
CC(=O)Nc1ccc(Oc2nc(-c3ccccn3)nc3ccccc23)cc1 | -13.5 | 11.0 | x | -5.6 | 2.7 | 39.2
CN(C(=O)CSc1nnc(-c2cccs2)n1C1CC1)C1CCS(=O)(=O)C1 (stereo unspecified) | x | x | x | x | x | 13.7
COc1ccc(Cl)cc1NC(=O)Cn1cccc1 | -15.6 | -0.6 | -4.0 | -7.2 | -0.4 | -18.4
Clc1ccc(CN(CC2CCCO2)C(c2cccs2)c2nnnn2C2CCCC2)cc1 (stereo unspecified) | 31.2 | 49.9 | 54.7* | 15.9 | -16.4 | 27.4
O=C1c2cccc3cccc(c23)C(=O)N1CCN1CCN(C(=S)Nc2ccc(F)cc2)CC1 | 5.1 | 25.5 | 59.4* | 5.3 | 6.8 | 33.1
COc1ccc(/C=C/C(=O)Oc2ccc(C)c(C)c2)cc1OC | -4.2 | -5.9 | 21.3 | -6.4 | -0.6 | 3.9
O=C(COc1cccnc1[N+](=O)[O-])NCc1ccccc1 | 8.3 | 0.8 | x | -4.2 | 7.4 | -12.1
Cc1ccc(Nc2nc3ccccc3nc2-n2nc(C)cc2C)cc1 | 2.9 | 40.8 | -5.8 | 1.3 | 6.7 | 14.6
CCN(C(=O)COC(=O)c1c(C)c(-c2ccccc2)nc2ccccc12)C1CCS(=O)(=O)C1 (stereo unspecified) | -0.3 | -2.2 | x | 9.4 | -6.7 | 26.6
CC1CCN(CCC(=O)Nc2ccc3c(c2)CCC3)CC1 | 7.4 | x | 83.5* | x | -6.0 | -37.1
O=c1nc2n(c3c1oc1ccccc13)Cc1ccccc1-2 | 14.8 | x | 41.7 | x | 1.0 | x
COc1ccccc1NC(=S)NCc1cccnc1 | 4.5 | -31.5 | 68.3* | -8.3 | -1.0 | 6.9
COC(=O)Nc1ccc(S(=O)(=O)N2CCCCC2)cc1 | -5.0 | 12.3 | -2.6 | 3.3 | -2.1 | 15.6
